From PubChem
Many of the other results were omitted from the sample, so hits are more common in it than they were.
T cruzi growth-1 – inhibitors of T. cruzi proliferation; inhibition, % at 8.34 µM; T. cruzi beta-gal in NIH3T3, GalScreen luminescence, 90 h; hit rate 5.9% among 77,000;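 active = mean inhibition above about 93%, with at least 55% of replicates each passing it, limit read from the data, passing the limit was not always enough; inconclusive = only one of those two conditions holds; inactive = neither condition holds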
IDH1 R132H inh – IDH1 R132H (human) inhibition. O75874. AID 624101. hit rate 0.18% among 70,000. inhibition, % at 10 µM. IDH1 R132H reductase, diaphorase/resazurin fluorescence, 60 min; in the data active = inhibition above about 34%; inconclusive = no clear call, values can overlap the other calls; inactive = below about 11%
Target sequence (O75874 whole entry R132H): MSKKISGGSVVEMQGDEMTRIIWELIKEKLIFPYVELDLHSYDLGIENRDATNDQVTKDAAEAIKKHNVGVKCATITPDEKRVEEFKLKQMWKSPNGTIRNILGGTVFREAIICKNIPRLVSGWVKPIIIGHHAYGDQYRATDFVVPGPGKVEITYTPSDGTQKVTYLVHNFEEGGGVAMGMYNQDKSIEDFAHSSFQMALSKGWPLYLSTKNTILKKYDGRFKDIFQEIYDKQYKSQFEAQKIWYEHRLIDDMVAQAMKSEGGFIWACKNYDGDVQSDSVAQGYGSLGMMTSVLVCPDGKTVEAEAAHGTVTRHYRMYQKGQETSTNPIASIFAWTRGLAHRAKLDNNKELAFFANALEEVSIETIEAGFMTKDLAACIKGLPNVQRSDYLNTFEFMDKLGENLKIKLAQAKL
KDM4C inh – KDM4C (human) demethylase inhibition | hit rate 0.15% among 96,000 | inhibition, % at 12.5 µM | AID 720574 | GST-KDM4C 2-372, H3K9me3 peptide, LANCE TR-FRET | Q9H3R0;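 active = mean replicate inhibition above about 25%, with at least 55% of replicates also reaching it, limit read from the data, passing the limit was not always enough; inconclusive = only one of those two conditions met; inactive = neither condition met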
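Material: N-terminal GST-fused human GASC-1 (KDM4C) fragment, residues 2-372. Input: 10 nM enzyme. Incubation: enzyme reaction 30 min, then detection 60 min, both room temperature. Doses: one test concentration per compound. Read-out basis: inhibition from TR-FRET ratio decrease. Detection: LANCE TR-FRET, excitation 340 nm, emissions 618 and 671 nm.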
T cruzi growth-2 – inhibitors of T. cruzi proliferation | T. cruzi beta-gal in NIH3T3, GalScreen luminescence, 90 h | hit rate 72% among 5,600 | AID 651739 | shares compounds with T cruzi growth-1 | inhibition, % at 8.35 µM;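 active = mean replicate inhibition above about 95% and at least 55% of replicates individually reaching it, limit read from the data; inconclusive = only one of the two criteria is met; inactive = neither criterion is met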
T cruzi growth-3 – Trypanosoma cruzi proliferation inhibition; shares compounds with T cruzi growth-1; T. cruzi beta-gal in NIH3T3, GalScreen luminescence, 90 h; inhibition, % at 2.09 µM; hit rate 21% among 5,600; AID 651740;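 active = mean inhibition above about 95%, with at least 55% of replicates also reaching it, limit read from the data; inconclusive = meets just one of the two conditions; inactive = meets neither condition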
3T3 cytotox – kills mouse NIH/3T3 fibroblasts | hit rate 14% among 5,600 | cytotoxicity (signal decrease), % at 8.35 µM | AID 651742 | shares compounds with T cruzi growth-1 | NIH/3T3 viability, CellTiter-Glo ATP luminescence, 90 h;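 active = mean signal decrease across replicates above about 35% based on untreated-well scatter, with enough replicates individually passing, limit read from the data; inconclusive = no rule stated though some were filed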
NIH3T3 tox 2 – NIH/3T3 (mouse) viability loss | shares compounds with T cruzi growth-1 | NIH/3T3 viability, CellTiter-Glo ATP luminescence, 90 h | inhibition, % at 24.9 µM | hit rate 56% among 5,600 | AID 651744;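 active = mean loss of cell viability signal at or above a set limit, and enough replicates individually reaching it; inconclusive = meets only the mean limit or only the replicate share; inactive = meets neither condition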
Hits are given with their value; i = inactive; ? = inconclusive; nt = not tested or not shown; ! = a repeat was not active.

SMILES	T cruzi growth-1	IDH1 R132H inh	KDM4C inh	T cruzi growth-2	T cruzi growth-3	3T3 cytotox	NIH3T3 tox 2
O=C(NCCc1c[nH]c2ccccc12)Nc1ccc(Cl)c(Cl)c1	nt	i	nt	nt	nt	nt	nt
C[C@H]1CCCCO[C@@H](CN(C)C(=O)Nc2ccc(C(F)(F)F)cc2)[C@@H](C)CN([C@@H](C)CO)C(=O)c2cc(NC(=O)NC3CCCCC3)ccc2O1	123	i	i	101	113	i	i
C[C@H](CO)N1C[C@H](C)[C@H](CN(C)C(=O)Nc2ccc(C(F)(F)F)cc2)OCCCC[C@H](C)Oc2ccc(NC(=O)NC3CCCCC3)cc2C1=O	122	nt	i	?	106	i	i
CO[C@H](CN(C)S(=O)(=O)c1cccc(Cl)c1)[C@@H](C)CN([C@@H](C)CO)S(=O)(=O)c1cccc(Cl)c1	108.6	i	i	i	i	41.9	38.8
C[C@@H]1CCCCO[C@@H](CN(C)Cc2ccc(Cl)c(Cl)c2)[C@@H](C)CN([C@H](C)CO)C(=O)c2cc(NC(=O)c3ccccc3)ccc2O1	96	i	i	114	i	i	i
C[C@@H]1CCCCO[C@@H](CN(C)CC2CC2)[C@H](C)CN([C@H](C)CO)C(=O)c2cc(NC(=O)Nc3ccccc3)ccc2O1	i	nt	i	nt	nt	nt	nt
C[C@H](CO)N1C[C@H](C)[C@H](CN(C)Cc2ccc(-c3ccccc3)cc2)Oc2ccc(NS(=O)(=O)c3ccc(F)cc3)cc2C1=O	i	i	i	nt	nt	nt	nt
O=C(C[C@H]1CC[C@@H]2[C@H](COC[C@@H](O)CN2S(=O)(=O)c2cccc(Cl)c2)O1)Nc1ccc(-c2ccccc2)cc1	103.4	nt	i	i	107.9	51.9	104.6
C[C@@H]1CN([C@H](C)CO)C(=O)c2cc(C#Cc3ccccc3)cnc2O[C@@H]1CN(C)S(=O)(=O)c1ccccc1F	i	i	nt	nt	nt	nt	nt
C[C@@H]1CN([C@@H](C)CO)C(=O)c2cccc(NC(=O)c3ccncc3)c2O[C@H]1CN(C)Cc1ccncc1	i	i	i	nt	nt	nt	nt
Cc1cc(C)c(OCC(=O)Nc2ccccc2-c2nc3ccccc3s2)c(Br)c1	nt	i	nt	nt	nt	nt	nt
N#C[C@H]1[C@H](c2ccc(C3=CCCC3)cc2)[C@@H](CO)N1c1nc(-c2ccccc2)cs1	i	nt	i	nt	nt	nt	nt
Cc1cccc(-c2ccc([C@H]3[C@@H](CO)N4CCCCN(S(=O)(=O)c5cccc(C)c5)C[C@@H]34)cc2)c1	i	nt	i	nt	nt	nt	nt
COc1ccccc1CNC(=O)C[C@H]1C[C@@H]2c3cc(NC(=O)CC4CC4)ccc3O[C@@H]2[C@H](CO)O1	i	i	i	nt	nt	nt	nt
C[C@@H]1CN([C@H](C)CO)C(=O)c2cc(NC(=O)NC3CCCCC3)ccc2O[C@@H](C)CCCCO[C@H]1CN(C)C(=O)Nc1ccc2c(c1)OCO2	i	i	i	nt	nt	nt	nt
C[C@@H]1CN([C@@H](C)CO)C(=O)Cc2cc(NC(=O)Cc3ccccc3)ccc2O[C@H]1CN(C)Cc1ccc2c(c1)OCO2	i	i	i	nt	nt	nt	nt
O=S(=O)(c1ccccc1F)N1CC[C@@H]2[C@H](CO)Nc3ccc(-c4ccccc4F)cc3[C@@H]21	i	nt	i	nt	nt	nt	nt
O=C(CSc1nc2ccccc2s1)Nc1ccc(Cl)c(C(F)(F)F)c1	nt	i	nt	nt	nt	nt	nt
C[C@H]1CN([C@@H](C)CO)S(=O)(=O)c2ccc(C#Cc3cccc(F)c3)cc2O[C@H]1CN(C)C	i	i	i	nt	nt	nt	nt
COc1cccc(-c2ccc3c(c2)[C@@H]2[C@@H](CCN2S(=O)(=O)c2ccccc2C)[C@@H](CO)N3)c1	i	nt	i	nt	nt	nt	nt
C[C@@H]1CCCCO[C@@H](CN(C)Cc2ccccc2)[C@@H](C)CN([C@@H](C)CO)C(=O)c2cc(NS(=O)(=O)c3ccccc3)ccc2O1	i	nt	i	nt	nt	nt	nt
C[C@@H]1CN([C@@H](C)CO)C(=O)c2cc(NC(=O)c3ccccc3)ccc2O[C@@H](C)CCCCO[C@H]1CN(C)Cc1ccccc1	102	nt	i	98	i	i	61
Cc1ccc(S(=O)(=O)N(C)C[C@@H]2OCCCC[C@H](C)Oc3ccc(NC(=O)c4ccccc4)cc3C(=O)N([C@H](C)CO)C[C@H]2C)cc1	101	i	i	99	i	i	49
CCOC(=O)C(C)Sc1nc2ccc(I)cc2c(=O)n1-c1ccccc1OC (centres undefined)	nt	i	nt	nt	nt	nt	nt
Cc1ccc2nc(-c3ccc(NC(=O)[C@@H]4CCCC[C@@H]4C(=O)O)cc3)sc2c1	nt	i	nt	nt	nt	nt	nt
SMILES	T cruzi growth-1	IDH1 R132H inh	KDM4C inh	T cruzi growth-2	T cruzi growth-3	3T3 cytotox	NIH3T3 tox 2
COc1ccccc1S(=O)(=O)N(C)C[C@@H]1Oc2cc(/C=C/c3ccccc3)ccc2S(=O)(=O)N([C@@H](C)CO)C[C@@H]1C	i	i	i	nt	nt	nt	nt
COc1ccc(NC(=O)Nc2ccc3c(c2)C(=O)N([C@@H](C)CO)C[C@@H](C)[C@@H](CN(C)Cc2ccc(Cl)c(Cl)c2)OCCCC[C@@H](C)O3)cc1	126	i	i	96	114	i	i
O=C(Nc1ccc(C(F)(F)F)cc1)Nc1ccc2c(c1)[C@@H]1C[C@H](CC(=O)N3CCc4ccccc4C3)O[C@@H](CO)[C@@H]1O2	153	i	i	103	114	i	i
COc1cccc(S(=O)(=O)Nc2ccc3c(c2)C(=O)N(C)C[C@@H](OC)[C@@H](C)CN(Cc2ccccc2F)[C@@H](C)CO3)c1	nt	i	i	nt	nt	nt	nt
CCC(=O)Nc1ccccc1-c1nnc(SCc2ccccc2)[nH]c1=O	nt	i	nt	nt	nt	nt	nt
CC(C)(C)[S@](=O)N1Cc2cc(C(=O)N3CCCCC3)nc(-c3cccc(-c4ccc(C#N)cc4)c3)c2[C@@H]1CCO	100.8	i	i	107.4	i	i	i
C[C@@H]1CCCCO[C@@H](CN(C)C(=O)Nc2ccc(F)cc2)[C@H](C)CN([C@@H](C)CO)C(=O)c2cc(NC(=O)Nc3cccc4ccccc34)ccc2O1	i	i	i	nt	nt	nt	nt
O=C1c2c(O)cc(O)cc2O[C@@H](c2ccc(O)cc2)[C@H]1[C@@H]1C(=O)c2c(O)cc(O)cc2O[C@H]1c1ccc(O)cc1	nt	i	nt	nt	nt	nt	nt
C[C@H](CO)N1C[C@H](C)[C@@H](CN(C)Cc2ccccc2)Oc2cc(C#CC(C)(C)O)ccc2S1(=O)=O	i	nt	nt	nt	nt	nt	nt
O=C(CN1CCc2ccccc2C1)Nc1ccc(S(=O)(=O)N2CCOCC2)cc1	nt	i	nt	nt	nt	nt	nt
O=C(CSc1nnc(-c2ccc([N+](=O)[O-])cc2)n1-c1ccccc1)Nc1ccc(Cl)cc1	nt	i	nt	nt	nt	nt	nt
C[C@@H]1CN([C@H](C)CO)C(=O)c2cc(NS(=O)(=O)c3ccc(Cl)cc3)ccc2O[C@@H](C)CCCCO[C@H]1CN(C)Cc1ccc(C(F)(F)F)cc1	i	nt	i	nt	nt	nt	nt
C[C@H]1CN([C@@H](C)CO)S(=O)(=O)c2ccc(-c3ccccc3)cc2O[C@@H]1CN(C)Cc1ccccn1	i	i	i	nt	nt	nt	nt
COc1ccc([C@H]2Oc3cc(O)cc(O)c3C(=O)[C@@H]2O)cc1	nt	i	nt	nt	nt	nt	nt
C[C@@H]1CN([C@@H](C)CO)C(=O)c2cc(N(C)C)ccc2O[C@@H](C)CCCCO[C@@H]1CN(C)S(=O)(=O)c1cccs1	106!	i	i	i	i	i	i
NC(=O)NCC#Cc1ccc2c(c1)[C@]1(C(=O)N2)[C@H](c2ccc(OCCO)cc2)N2[C@H](c3ccccc3)[C@H](c3ccccc3)OC(=O)[C@H]2[C@@H]1C(=O)N1CCCCCCC1	nt	i	nt	nt	nt	nt	nt
